ChEMBL document CHEMBL3228044, “Studies on antianaphylactic agents. 6. Synthesis of some metabolites of 6-ethyl-3-(1H-tetrazol-5-yl)chromone and their analogues” (1979)

What was measured:
Rattus norvegicus [1] = assay: Antianaphylactic activity in iv dosed male Sprague-Dawley rat assessed as inhibition of egg albumin/Bordetella pertussis-induced passive cutaneous anaphylaxis reaction; type: functional; conditions: read-out: ID50 (the source's name)
Outline: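 Sera from rats sensitized with im egg albumin plus ip sterilized B. pertussis (collected day 12) were diluted fourfold and injected intradermally into dorsal skin of 8-week rats (~280 g). At 72 h, rats received iv egg albumin 5 mg plus Evans blue 10 mg. Drug in saline or PEG 400 was given iv immediately before challenge. Dye-leakage area (mm2) was read at 30 min. ID50 by least squares on log dose, with 95% confidence limits.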

Rattus norvegicus [2] = assay: Antianaphylactic activity in po dosed male Sprague-Dawley rat assessed as inhibition of egg albumin/Bordetella pertussis-induced passive cutaneous anaphylaxis reaction; type: functional; conditions: read-out: ID50 (the source's name)
Outline: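 Homologous rat PCA used 72-h skin sensitization with fourfold-diluted anti-egg albumin serum, raised with B. pertussis adjuvant, in 8-week rats (~280 g). Drug was suspended in 3% gum arabic and given orally 5 min before iv challenge with egg albumin 5 mg plus Evans blue 10 mg. Dye-leakage area (mm2) was measured after 30 min. ID50 by least squares on log dose vs area, with 95% confidence limits.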

Row | SMILES | ED50 (Rattus norvegicus [1]) | ED50 (Rattus norvegicus [2])
1 | CCc1ccc2occ(-c3nnnn3[C@@H]3O[C@H](C(=O)[O-])[C@@H](O)[C@H](O)[C@H]3O)c(=O)c2c1.[Na+] | > 20 mg/kg | 
2 | CCc1ccc2occ(-c3nnn[nH]3)c(=O)c2c1 | 0.25 mg/kg | 5.9 mg/kg
3 | CC(O)c1ccc2occ(-c3nnn[nH]3)c(=O)c2c1 (stereo not given) | 0.56 mg/kg | 13.4 mg/kg
4 | CC(=O)c1ccc2occ(-c3nnn[nH]3)c(=O)c2c1 | 0.24 mg/kg | 6.6 mg/kg
5 | O=c1c(-c2nnn[nH]2)coc2ccc(CCO)cc12 | 0.21 mg/kg | > 20 mg/kg
6 | O=c1c(-c2nnn[nH]2)coc2ccc(C(O)CO)cc12 (stereo not given) | 0.57 mg/kg | > 20 mg/kg
7 | CCc1ccc(O)c(C(=O)O)c1 | > 20 mg/kg | 
8 | O=C(O)Cc1ccc(O)c(C(=O)O)c1 | > 20 mg/kg | 
9 | CC(=O)OC(C)c1ccc2occ(-c3nnn[nH]3)c(=O)c2c1 (stereo not given) |  | > 20 mg/kg
10 | CCC(O)c1ccc2occ(-c3nnn[nH]3)c(=O)c2c1 (stereo not given) | 0.3 mg/kg | > 20 mg/kg
11 | CCCC(O)c1ccc2occ(-c3nnn[nH]3)c(=O)c2c1 (stereo not given) | 1.07 mg/kg | 
12 | CC(C)(O)c1ccc2occ(-c3nnn[nH]3)c(=O)c2c1 | 1.13 mg/kg | 
13 | CCC(=O)c1ccc2occ(-c3nnn[nH]3)c(=O)c2c1 | 0.29 mg/kg | 
14 | O=Cc1ccc2occ(-c3nnn[nH]3)c(=O)c2c1 | 1.1 mg/kg | > 20 mg/kg
15 | O=c1c(-c2nnn[nH]2)coc2ccc(CO)cc12 | 0.34 mg/kg | 
16 | C=Cc1ccc2occ(-c3nnn[nH]3)c(=O)c2c1 | 0.49 mg/kg | 
17 | O=C([O-])c1cc(=O)c2c(OCC(O)COc3cccc4oc(C(=O)[O-])cc(=O)c34)cccc2o1.[Na+].[Na+] [CROMOLYN SODIUM] | 1.33 mg/kg | > 100 mg/kg
